Data on two compounds can be found in ChEMBL document CHEMBL4138224, “DNA intercalators based on (1,10-phenanthrolin-2-yl)isoxazolidin-5-yl core with better growth inhibition and selectivity than cisplatin upon head and neck squamous cells carcinoma” (Eur J Med Chem, 2018).

For data set [1], the species on record is Bos taurus. In words: Induction of calf thymus B DNA intercalation assessed as drug binding constant at DNA melting temperature at 31 uM by UV-vis spectrophotometric method. Put shortly:
(§1)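 ct-DNA (31 μM in base pair) mixed with 31 μM compound, taken as saturating, in PBS. Absorbance at 260 nm monitored while heating 308 to 388 K at 1 K/min with a Peltier unit, giving melting curves. Binding constants estimated from the melting data.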

The species entered for data set [2] is Bos taurus. Nature of the data set: Induction of calf thymus B DNA intercalation at 36 uM by CD spectra method. Put shortly:
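CD titration at 25 °C in quartz cells: fixed ct-DNA (12.6 μM in base pair) with compound added from a 4.26 mM DMSO stock, final 0 to about 35 μM. Each spectrum is an average of 5 runs with 5 min equilibration before each scan, corrected for dilution, cell and solvent.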

The next data set concerns Bacteria. In words: Induction of bacterial pGEM-T easy DNA intercalation assessed as topoisomerase 1-mediated conversion of relaxed plasmid DNA to negatively supercoiled DNA at 10 nM after 30 mins by agarose-gel electrophoresis method. Put shortly:
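Relaxed pGEM-T Easy plasmid was made by Topo I treatment of supercoiled plasmid. Stopped with SDS/proteinase K (30 min, 50 °C). Run on 1% agarose in TBE, ethidium bromide stain; relaxed-to-supercoiled conversion scored.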

A further data set concerns HeLa. Nature of the data set: Cytotoxicity against human HeLa cells assessed as decrease in cell viability after 24 hrs by MTT assay. The data set is classed as functional, cell-based. Put shortly: (§2)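 Cells seeded at 1×10^4 per well in complete medium with 10% FBS and antibiotics, 37 °C, 5% CO2. Washed with serum-free medium, then exposed to compounds for 24 h. MTT (5 mg/mL) added for a further 4 h, formazan dissolved in DMSO, absorbance read at 490 nm. Triplicates; IC50 obtained by non-linear regression of dose-response curves.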
A general note: Tetrazolium assays rely on reduction of a dye to a coloured formazan, in cell work by metabolically active cells.

The subject of data set [3] is WSU-HN13. Nature of the data set: Cytotoxicity against human HN13 cells assessed as decrease in cell viability after 24 hrs by MTT assay. The data set is classed as functional, cell-based. As to conditions: WSU-HN13, 24 h. Put shortly: as §2
The test system of a further data set is 184B5. In words: Cytotoxicity against human 184B5 cells assessed as decrease in cell viability after 24 hrs by MTT assay. The data set is classed as cell-based. The following applies: 184B5, 24 h. In outline: as §2
Data set [4] in a line: Cytotoxicity against human HN6 cells assessed as decrease in cell viability after 24 hrs by MTT assay. The data set is classed as functional, cell-based. As to conditions: HN-6, 24 h. Put shortly:
as §2

The species entered for data set [5] is Bos taurus. In words: Induction of calf thymus B DNA intercalation assessed as DNA melting temperature at 31 uM by UV-vis spectrophotometric method (reference value: 354K). Put shortly: as §1
A short description of data set [6]: Potency index, ratio of cisplatin IC50 to test compound IC50 for human HN6 cells. The data set is classed as functional.
Data set [7] in a line: Selectivity index, ratio of IC50 for human 184B5 cells to IC50 for human HN6 cells. The data set is classed as toxicity. As to conditions: 184B5 cells versus HN6 cells, read-out: Ratio IC50.
Data set [8] is described as follows: Selectivity index, ratio of IC50 for human 184B5 cells to IC50 for human HeLa cells. The data set is classed as toxicity. As to conditions: 184B5 cells versus HeLa cells, read-out: Ratio IC50.
The subject of data set [9] is WSU-HN13. Nature of the data set: Potency index, ratio of cisplatin IC50 to test compound IC50 for human HN13 cells. The data set is classed as functional.
Data set [10] in a line: Selectivity index, ratio of IC50 for human 184B5 cells to IC50 for human HN13 cells. The data set is classed as toxicity. The following applies: 184B5 cells versus HN13 cells, read-out: Ratio IC50.

The source made the active and inactive calls. No cut-off for these calls is given here.

`COc1ccccc1CN1O[C@@H](CO)C[C@@H]1c1ccc2ccc3cccnc3c2n1` (relative stereo): the K in the data set filed under Bos taurus [1] was determined as 9.26 ×10³ /M. Moreover, the result in the data set listed under Bos taurus [2] and with Bacteria was Active. For the same compound, the IC50 (as a rule, the concentration that inhibits the measured activity by half) with HeLa is 40.2 µM; in the data set with WSU-HN13 [3], 25.4 µM; with 184B5 it was 381 µM; in data set [4], 24.8 µM. Moreover, the Tm in the data set listed under Bos taurus [5] was determined as 81.9 °C.

On to `COc1ccccc1CN1O[C@H](CO)C[C@@H]1c1ccc2ccc3cccnc3c2n1` (relative stereo), for which the K in the data set listed under Bos taurus [1] amounted to 4.53 ×10⁴ /M. Besides, the “Ratio IC50” value in data set [6] stood at 3.4; in the data set with WSU-HN13 [9], 9.2. In addition, the selectivity ratio in data set [7] was found to be 51.4; in data set [8], 24.3; in [10], 72. Moreover, the result in the data set listed under Bos taurus [2] and in the data set on Bacteria was Active. Moreover, the IC50 in the data set with HeLa turned out to be 13.3 µM; with WSU-HN13 [3], 4.5 µM; in the data set on 184B5, 324 µM; in [4] it was 6.3 µM. Also, in the data set listed under Bos taurus [5], the Tm amounted to 84.9 °C.
